# Measurements as given in ChEMBL document CHEMBL1157882, “Novel 2-[(benzylamino)methyl]pyrrolidine-3,4-diol derivatives as alpha-mannosidase inhibitors and with antitumor activities against hematological and solid malignancies” (Bioorg Med Chem, 2010).
# pIC50, pKi: −log10 of the molar value. Activity calls are given as the source filed them. The rule behind the calls is not given here.
# How the values were obtained:
# [1] = Cytotoxicity in human B-CLL assessed as early apoptotic cells at 100 uM after 24 hrs by annexin V/propidium iodide staining based flow cytometry (reference value: 3.6 to 20.2%); type: functional
# MCF7 [2] = experiment: Increase in CDKN1A mRNA level in human MCF7 cells at 50 uM after 12 hrs by TLDA; type: functional, cell-based
# How it was run: (§1)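 SKBR3 and MCF7 cells seeded at 2 × 10⁵ per well, treated 12 h with 50 µM compound (DMSO stock); total RNA extracted, cDNA made with random hexamers, gene expression profiled by TaqMan low-density arrays (qPCR, duplicate per gene). Normalised to RPLP0; fold change versus DMSO vehicle-treated cells, calculated as 2^-ΔΔCT.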
# Canavalia ensiformis = experiment: Inhibition of alpha-mannosidase from jack bean at 1 mM at pH 5
# How it was run: (§2)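 Glycosidase panel of commercial enzymes assayed at each enzyme's optimal pH with compound at 1 mM; percentage inhibition of enzyme activity calculated.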
# [3] = Cytotoxicity in human B-CLL assessed as late apoptotic/necrotic cells at 200 uM after 24 hrs by annexin V/propidium iodide staining based flow cytometry (reference value: 10 to 14.7%); type: functional
# Oryza sativa = experiment: Inhibition of alpha-glucosidase from rice at 1 mM at pH 4; how it was run: as §2
# [4] = Cytotoxicity in human multiple myeloma cells assessed as late apoptotic/necrotic cells at 100 uM after 24 hrs by annexin V/propidium iodide staining based flow cytometry (reference value: 9.1%); type: functional, Multiple myeloma cell
# [5] = Inhibition of alpha-mannosidase from jack bean at pH 5; design: species or system Canavalia ensiformis
# [6] = Cytotoxicity in human B-CLL assessed as late apoptotic/necrotic cells at 50 uM after 24 hrs by annexin V/propidium iodide staining based flow cytometry (reference value: 10 to 14.7%); type: functional
# [7] = Cytotoxicity in human multiple myeloma cells assessed as viable cells at 200 uM after 24 hrs by annexin V/propidium iodide staining based flow cytometry (reference value: 48.2%); type: functional; conditions: Multiple myeloma cell, read-out: Activity
# SK-BR-3 [8] = experiment: Cell cycle arrest in human SKBR3 cells by accumulation of cells at G2/M phase at 200 uM after 48 hrs by propidium iodide-staining based flow cytometry (reference value: 16%); type: functional
# Aspergillus niger = experiment: Inhibition of beta-xylosidase from Aspergillus niger at pH 5; design: concentration or dose not given beside the values; conditions: concentration not given here
# A549 = experiment: Cytotoxicity against human A549 cells after 72 hrs by colorimetric assay; type: functional, cell-based; conditions: Homo sapiens, A549, 72 h; read-out: IC50
# How it was run: (§3)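 Cells grown in McCoy's medium (adherent lines) or RPMI-1640 (U266), each with 10% FBS, L-glutamine and antibiotics, at 37 °C in 5% CO₂. Compound dissolved as a 100 mM DMSO stock, final DMSO ≤0.4%. Cells were exposed for 72 h across a 10^-2 to 400 µM range. Viability was read by CellTiter 96 Aqueous (2–4 h incubation, absorbance 490 nm). Triplicate wells; IC50 from curve fitting.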
# [9] = Cytotoxicity in human multiple myeloma cells assessed as pre-necrotic cells at 50 uM after 24 hrs by annexin V/propidium iodide staining based flow cytometry (reference value: 42.1%); type: functional, Multiple myeloma cell
# SK-BR-3 [10] = experiment: Cell cycle arrest in human SKBR3 cells by accumulation of cells at G2/M phase at 50 uM after 48 hrs by propidium iodide-staining based flow cytometry (reference value: 16%); type: functional
# [11] = Cytotoxicity in human multiple myeloma cells assessed as viable cells at 100 uM after 24 hrs by annexin V/propidium iodide staining based flow cytometry (reference value: 48.2%); type: functional; conditions: Multiple myeloma cell, read-out: Activity
# Helix pomatia = experiment: Inhibition of beta-mannosidase from snail at pH 4; design: concentration or dose not given beside the values; conditions: concentration not given here
# [12] = Cytotoxicity in human B-CLL assessed as pre-necrotic cells at 200 uM after 24 hrs by annexin V/propidium iodide staining based flow cytometry (reference value: 1.3 to 3.7%); type: functional
# [13] = Cytotoxicity in human multiple myeloma cells assessed as early apoptotic cells at 100 uM after 24 hrs by annexin V/propidium iodide staining based flow cytometry (reference value: 0.1%); type: functional, Multiple myeloma cell
# Jurkat = experiment: Cytotoxicity against human Jurkat cells after 72 hrs by colorimetric assay; type: functional, cell-based; conditions: Homo sapiens, Jurkat, 72 h; read-out: IC50
# [14] = target: Alpha-galactosidase (Coffea arabica) (UniProt Q42656); experiment: Inhibition of alpha-galactosidase from coffee beans at 1 mM at pH 6; how it was run: as §2
# SK-BR-3 [15] = experiment: Decrease in hTERT mRNA level in human SKBR3 cells at 50 uM after 12 hrs by TLDA; type: functional, cell-based; how it was run: as §1
# MCF7 [16] = experiment: Increase in CDKN1C mRNA level in human MCF7 cells at 50 uM after 12 hrs by TLDA; type: functional, cell-based; how it was run: as §1
# [17] = Cytotoxicity in human multiple myeloma cells assessed as pre-necrotic cells at 200 uM after 24 hrs by annexin V/propidium iodide staining based flow cytometry (reference value: 42.1%); type: functional, Multiple myeloma cell
# SK-BR-3 [18] = experiment: Increase in CDKN1A mRNA level in human SKBR3 cells at 50 uM after 12 hrs by TLDA; type: functional, cell-based; how it was run: as §1
# Prunus dulcis = experiment: Inhibition of beta-glucosidase from almond at 1 mM at pH 5; how it was run: as §2
# SK-BR-3 [19] = experiment: Decrease in CDC25 mRNA level in human SKBR3 cells at 50 uM after 12 hrs by TLDA; type: functional, cell-based
# How it was run: (§4)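 SKBR3 or MCF7 cells, 2×10⁵/well, treated with 50 µM for 12 h. Total RNA was column-purified and reverse-transcribed with random hexamers, then assayed on TaqMan low-density arrays. Expression was normalised to RPLP0, with fold change versus DMSO-vehicle cells calculated as 2^-ΔΔCT. Q-PCR run in duplicate per gene.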
# SK-BR-3 [20] = experiment: Cell cycle arrest in human SKBR3 cells by accumulation of cells at G2/M phase at 100 uM after 48 hrs by propidium iodide-staining based flow cytometry (reference value: 16%); type: functional
# [21] = Cytotoxicity in human multiple myeloma cells assessed as early apoptotic cells at 50 uM after 24 hrs by annexin V/propidium iodide staining based flow cytometry (reference value: 0.1%); type: functional, Multiple myeloma cell
# BT-474 = experiment: Cytotoxicity against human BT474 cells after 72 hrs by colorimetric assay; type: functional, cell-based; conditions: Homo sapiens, BT-474, 72 h; read-out: IC50; how it was run: as §3
# MCF7 [22] = experiment: Decrease in ID1 mRNA level in human MCF7 cells at 50 uM after 12 hrs by TLDA; type: functional, cell-based; how it was run: as §4
# MCF7 [23] = experiment: Cytotoxicity against human MCF7 cells after 72 hrs by colorimetric assay; type: functional, cell-based; conditions: Homo sapiens, MCF7, 72 h; read-out: IC50; how it was run: as §3
# [24] = Cytotoxicity in human B-CLL assessed as late apoptotic/necrotic cells at 100 uM after 24 hrs by annexin V/propidium iodide staining based flow cytometry (reference value: 10 to 14.7%); type: functional
# Chain of Alpha-galactosidase (Coffea arabica) (Q42656 16-378 limits assumed): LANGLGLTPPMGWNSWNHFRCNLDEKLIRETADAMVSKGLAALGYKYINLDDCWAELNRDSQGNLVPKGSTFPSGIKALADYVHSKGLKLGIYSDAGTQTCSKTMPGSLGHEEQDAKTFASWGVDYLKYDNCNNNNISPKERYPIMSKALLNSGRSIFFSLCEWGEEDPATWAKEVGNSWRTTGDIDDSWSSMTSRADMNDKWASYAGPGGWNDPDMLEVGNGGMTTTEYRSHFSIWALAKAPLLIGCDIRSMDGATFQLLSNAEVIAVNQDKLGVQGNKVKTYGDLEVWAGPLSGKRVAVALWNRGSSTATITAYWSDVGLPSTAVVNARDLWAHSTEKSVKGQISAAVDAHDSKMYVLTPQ
structure (smiles),measurement,setting,value
OC[C@H](NC[C@H]1NC[C@H](O)[C@@H]1O)c1ccc(-c2ccc(C(F)(F)F)cc2)cc1,Activity,[1],2.7%
same,Activity,MCF7 [2],Active
same,inhibition,Canavalia ensiformis,98%
same,Activity,[3],55.6%
same,inhibition,Oryza sativa,< 10%
same,Activity,[4],52.6%
same,pIC50,[5],5.30
same,pKi,[5],5.57
same,Activity,[6],10.1%
same,viability at 200 µM,[7],3%
same,Activity,SK-BR-3 [8],42%
same,inhibition,Aspergillus niger,52%
same,pIC50,A549,3.82
same,Activity,[9],17%
same,Activity,SK-BR-3 [10],13%
same,viability at 100 µM,[11],27.6%
same,inhibition,Helix pomatia,< 10%
same,Activity,[12],0.5%
same,Activity,[13],2.6%
same,pIC50,Jurkat,4.12
same,inhibition,[14],< 10%
same,Activity,SK-BR-3 [15],Active
same,Activity,MCF7 [16],Active
same,Activity,[17],21.3%
same,Activity,SK-BR-3 [18],Active
same,inhibition,Prunus dulcis,50%
same,Activity,SK-BR-3 [19],Active
same,Activity,SK-BR-3 [20],43%
same,Activity,[21],2.3%
same,pIC50,BT-474,4.03
same,Activity,MCF7 [22],Active
same,pIC50,MCF7 [23],4.11
same,Activity,[24],11.1%
